Results: ChEMBL document CHEMBL2429814 (J Med Chem, 2013)

Assays:
[1] = target: Metabotropic glutamate receptor 5 (Rattus norvegicus) (UniProt P31424); test: Positive allosteric modulation of rat mGluR5 stably expressed in HEK293 cells assessed as increase in intracellular calcium level by Fluo-4AM dye-based fluorescence assay relative to glutamate; format: functional, cell-based
[2] = target: T1, Metabotropic glutamate receptor 5 (Rattus norvegicus, UniProt P31424); test: Agonist activity at rat mGluR5 stably expressed in HEK293 cells assessed as increase in intracellular calcium level by Fluo-4AM dye-based fluorescence assay relative to glutamate; format: cell-based; settings: read-out: Efficacy
T1 sequence (P31424 whole entry): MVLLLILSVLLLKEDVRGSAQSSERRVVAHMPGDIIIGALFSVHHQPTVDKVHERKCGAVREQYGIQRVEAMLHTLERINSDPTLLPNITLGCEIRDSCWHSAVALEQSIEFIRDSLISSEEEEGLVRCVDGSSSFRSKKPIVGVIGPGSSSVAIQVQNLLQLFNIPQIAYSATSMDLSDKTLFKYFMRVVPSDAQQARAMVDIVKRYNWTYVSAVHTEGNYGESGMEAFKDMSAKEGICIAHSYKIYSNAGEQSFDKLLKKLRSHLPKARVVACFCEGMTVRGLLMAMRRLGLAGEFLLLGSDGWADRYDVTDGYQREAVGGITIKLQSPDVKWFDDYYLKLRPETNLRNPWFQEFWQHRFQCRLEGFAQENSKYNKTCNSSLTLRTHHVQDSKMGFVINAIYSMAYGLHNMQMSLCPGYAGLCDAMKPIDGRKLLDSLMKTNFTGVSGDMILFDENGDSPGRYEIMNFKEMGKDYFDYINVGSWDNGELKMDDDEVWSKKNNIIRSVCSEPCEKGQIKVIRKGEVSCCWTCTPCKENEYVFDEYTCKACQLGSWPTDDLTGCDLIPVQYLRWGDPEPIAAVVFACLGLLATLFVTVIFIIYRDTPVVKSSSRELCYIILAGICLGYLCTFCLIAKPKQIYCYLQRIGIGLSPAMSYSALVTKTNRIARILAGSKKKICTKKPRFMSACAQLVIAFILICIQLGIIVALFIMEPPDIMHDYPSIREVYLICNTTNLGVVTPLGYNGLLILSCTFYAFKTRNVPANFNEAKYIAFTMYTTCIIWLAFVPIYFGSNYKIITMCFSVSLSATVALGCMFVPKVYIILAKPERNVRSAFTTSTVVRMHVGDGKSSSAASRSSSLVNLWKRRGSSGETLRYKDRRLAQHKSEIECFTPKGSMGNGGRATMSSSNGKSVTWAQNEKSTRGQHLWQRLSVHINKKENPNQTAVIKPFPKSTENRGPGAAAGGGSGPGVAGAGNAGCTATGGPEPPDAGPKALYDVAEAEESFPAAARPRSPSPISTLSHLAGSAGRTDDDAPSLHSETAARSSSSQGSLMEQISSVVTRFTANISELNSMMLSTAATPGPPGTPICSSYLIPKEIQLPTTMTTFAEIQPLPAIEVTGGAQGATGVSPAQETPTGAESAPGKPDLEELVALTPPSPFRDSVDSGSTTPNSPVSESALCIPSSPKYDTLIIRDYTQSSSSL
How it was run: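 HEK293 cells stably expressing rat mGlu5 (low receptor density), 15,000 cells/well, grown overnight, then loaded with Fluo-4AM for 50 min at 37°C in HBSS/20 mM HEPES/2.5 mM probenecid, pH 7.4. Triple-add protocol: compound, then glutamate EC20 140 s later, then EC80 60 s later. Fluorescence read over time. At least three independent runs in duplicate or triplicate; response given as % of glutamate maximum.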

[3] = target: T1, Metabotropic glutamate receptor 5; test: Positive allosteric modulation of rat mGluR5 stably expressed in HEK293 cells assessed as increase in intracellular calcium level by Fluo-4AM dye-based fluorescence assay; format: functional, cell-based; settings: read-out: EC50
How it was run: (§1)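 HEK293 cells stably expressing rat mGlu5 (low receptor density line), 15,000 cells/well, grown overnight at 37°C/5% CO2. Loaded with Fluo-4AM for 50 min at 37°C in HBSS with 20 mM HEPES, 2.5 mM probenecid, pH 7.4. Triple add: compound, then EC20 glutamate 140 s later, then EC80 glutamate 60 s later. Calcium fluorescence read over time. Values are means of ≥3 independent experiments run in duplicate or triplicate.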

[4] = target: T1, Metabotropic glutamate receptor 5; test: Agonist activity at rat mGluR5 stably expressed in HEK293 cells assessed as increase in intracellular calcium level by Fluo-4AM dye-based fluorescence assay; format: cell-based; how it was run: as §1

Metabotropic glutamate receptor 5 (Rattus norvegicus), sequence (P31424 21-1203 limits assumed): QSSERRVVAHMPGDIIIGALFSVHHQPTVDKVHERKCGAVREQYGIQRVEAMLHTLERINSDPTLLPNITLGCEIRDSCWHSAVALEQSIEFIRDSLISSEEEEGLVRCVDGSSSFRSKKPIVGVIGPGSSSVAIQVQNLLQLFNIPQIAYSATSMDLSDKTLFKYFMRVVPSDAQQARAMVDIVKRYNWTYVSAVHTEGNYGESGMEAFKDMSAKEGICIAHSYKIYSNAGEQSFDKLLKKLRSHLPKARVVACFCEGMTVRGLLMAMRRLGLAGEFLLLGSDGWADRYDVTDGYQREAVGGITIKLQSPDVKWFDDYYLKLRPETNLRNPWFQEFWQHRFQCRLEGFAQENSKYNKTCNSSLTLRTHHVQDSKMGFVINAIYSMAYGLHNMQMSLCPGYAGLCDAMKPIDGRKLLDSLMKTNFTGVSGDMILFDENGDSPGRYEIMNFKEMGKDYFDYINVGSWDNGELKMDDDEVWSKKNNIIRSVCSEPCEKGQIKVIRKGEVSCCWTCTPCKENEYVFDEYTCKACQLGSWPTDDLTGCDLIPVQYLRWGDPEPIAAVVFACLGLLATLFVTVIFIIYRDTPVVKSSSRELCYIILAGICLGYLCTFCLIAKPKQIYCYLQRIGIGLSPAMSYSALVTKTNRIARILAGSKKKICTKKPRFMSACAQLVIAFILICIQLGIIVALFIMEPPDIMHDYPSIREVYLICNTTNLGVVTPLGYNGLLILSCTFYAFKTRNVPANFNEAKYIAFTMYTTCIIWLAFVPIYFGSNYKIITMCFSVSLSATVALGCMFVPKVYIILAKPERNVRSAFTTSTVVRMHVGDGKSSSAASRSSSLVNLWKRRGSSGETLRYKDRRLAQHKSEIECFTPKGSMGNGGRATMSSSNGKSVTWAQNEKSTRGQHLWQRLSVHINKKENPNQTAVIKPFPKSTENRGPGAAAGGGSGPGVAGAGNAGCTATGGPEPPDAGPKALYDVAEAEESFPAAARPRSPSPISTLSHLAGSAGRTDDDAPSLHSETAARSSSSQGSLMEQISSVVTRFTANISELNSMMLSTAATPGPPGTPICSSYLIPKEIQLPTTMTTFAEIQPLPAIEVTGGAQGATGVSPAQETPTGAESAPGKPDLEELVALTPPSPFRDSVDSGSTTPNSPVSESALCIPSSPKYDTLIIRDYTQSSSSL

Row | Structure (SMILES) | Efficacy [1] | Emax [2] | EC50 [3] | EC50 ([4]; read-out: EC50) | EC50 ([4]; read-out: pEC50 (converted))
1 | CC1(CCNC(=O)c2ccc(C#Cc3cccc(F)c3)cn2)COC1 | 65.7% | 16.3% | 47.3 nM | 2840 nM | –
2 | O=C(NCC1CCC1)c1ccc(C#Cc2cccc(F)c2)cn1 | 68.1% | 4.7% | 84 nM | – | > 10000 nM
3 | C[C@@H](NC(=O)c1ccc(C#Cc2cccc(F)c2)nn1)C(C)(C)O | 70.2% | 16.5% | 21.9 nM | 2120 nM | –
4 | C[C@@H](NC(=O)c1ccc(C#Cc2cccc(F)c2)cn1)C(C)(C)F | 68.6% | 42.8% | 5.3 nM | 2060 nM | –
5 | CC(C)(CO)NC(=O)c1ccc(C#Cc2cccc(F)c2)cn1 | 60.9% | 9.3% | 7.9 nM | 729 nM | –
6 | C[C@@H](NC(=O)c1ccc(C#Cc2ncccc2F)cn1)C(C)(C)O | 60.6% | 29.2% | 33.8 nM | 3700 nM | –
7 | C[C@@H](NC(=O)c1ccc(C#Cc2cccc(F)n2)cn1)C(C)(C)O | 63% | 8.3% | 13.6 nM | 1300 nM | –
8 | O=C(NCC(F)(F)F)c1ccc(C#Cc2cccc(F)c2)cn1 | 67% | 5.8% | 224 nM | 10700 nM | –
9 | C[C@H](NC(=O)c1ccc(C#Cc2cccc(F)c2)cn1)C(C)(C)C | 70.8% | 20% | 51.9 nM | 5400 nM | –
10 | C[C@@H](NC(=O)c1ccc(C#Cc2ccc(F)cc2F)cn1)C(C)(C)O | 61.2% | 38.2% | 26.6 nM | 3690 nM | –
11 | CC(C)[C@H](C)NC(=O)c1ccc(C#Cc2cccc(F)c2)cn1 | 66.7% | 13.1% | 20.4 nM | 2220 nM | –
12 | Cc1cccc(C#Cc2ccc(C(=O)N[C@H](C)C(C)(C)O)nc2)c1 | 68.6% | 20.8% | 6.5 nM | 1360 nM | –
13 | Cc1ccc(C#Cc2ccc(C(=O)N[C@H](C)C(C)(C)O)nc2)cc1 | 63.1% | – | 107 nM | – | –
14 | CC(C)(O)CNC(=O)c1ccc(C#Cc2cccc(F)c2)cn1 | 61.5% | 20% | 34.6 nM | 4020 nM | –
15 | C[C@@H](NC(=O)c1nc(C#Cc2cccc(F)c2)cs1)C(C)(C)O | 62.1% | 26.1% | 33.5 nM | 4780 nM | –
16 | C[C@@H](NC(=O)c1ccc(C#CC2CC2)cn1)C(C)(C)O | 63.4% | – | 1290 nM | – | –
17 | C[C@@H](NC(=O)c1ccc(C#Cc2ccccc2F)cn1)C(C)(C)O | 60% | 29.6% | 8 nM | 1160 nM | –
18 | C[C@@H](NC(=O)c1ccc(C#Cc2ccccn2)cn1)C(C)(C)C | 63% | 24.2% | 63.3 nM | 6110 nM | –
19 | C[C@@H](NC(=O)c1ccc(C#Cc2cccnc2)cn1)C(C)(C)O | 71.5% | 25.9% | 344 nM | 9300 nM | –
20 | C[C@@H](NC(=O)c1ccc(C#Cc2cccc(F)c2)nc1)C(C)(C)O | 64.9% | 26.6% | 80 nM | 6800 nM | –
21 | C[C@@H](NC(=O)c1ccc(C#Cc2cc(F)cc(F)c2)cn1)C(C)(C)O | 61.6% | 37.9% | 58.2 nM | 3670 nM | –
22 | C[C@@H](NC(=O)c1ccc(C#Cc2cccc(F)c2)cc1)C(C)(C)O | 53.9% | 43.6% | 7.5 nM | 1040 nM | –
23 | CC(C)[C@@H](C)NC(=O)c1ccc(C#Cc2cccc(F)c2)cn1 | 69.3% | 22.5% | 4.5 nM | 1470 nM | –
24 | Cc1cc(C(=O)N[C@H](C)C(C)(C)O)ncc1C#Cc1cccc(F)c1 | 66.6% | – | 242 nM | – | –
25 | CC(C)(C)NC(=O)c1ccc(C#Cc2cccc(F)c2)cn1 | – | – | 2.6 nM | – | –
26 | CC1(NC(=O)c2ccc(C#Cc3ccncc3)cn2)COC1 | 36% | – | 691 nM | – | –
